Compounds with a hit are over-represented: about 3.7% of the library has one in this group of screens.
hERG rescue: compounds protecting human hERG from proarrhythmic drug block | Q12809 | activation (rescue from dofetilide block), less the hit threshold, % at 10 µM | 0.51% of 310,000 active | CHO-hERG, FluxOR thallium flux, dofetilide IC70 present | AID 1511;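 active = activation above the mean of controls blocked by dofetilide plus 5 SD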;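 note: thallium influx through hERG after potassium depolarization seen as dye fluorescence rise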
KCNK3 inh: human KCNK3 channel inhibition, primary screen. CHO-KCNK3 thallium flux, FluxOR fluorescence; active compounds read low. AID 602410. 0.84% of 340,000 active. O14649. B-score at 10 µM;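 active = B-score under library mean minus 4 SD, starting fluorescence ratio at most library mean plus 5 SD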;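 note: more negative B-score means stronger inhibition of thallium flux through KCNK3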
KCNK9 inh: human KCNK9 channel inhibition. Q9NPC2. HEK293 KCNK9, FluxOR thallium flux fluorescence; active compounds read low. B-score at 10 µM. 1.2% of 310,000 active. AID 488922;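 active = ratio B-score over 3 SD below the library mean, with starting fluorescence within 5 SD of its mean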;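 note: negative B-score means less thallium flux so channel inhibition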
KCNQ1 act: potentiates or activates the human KCNQ1 potassium channel; P51787; CHO-K1 KCNQ1, thallium flux FluxOR fluorescence; active compounds read high; B-score at 10 µM; 0.35% of 310,000 active;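 active = fluorescence ratio B-score, a plate-corrected score, at least three library SD, with initial intensity B-score within 5 SD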
Target sequence (P51787 whole entry, looked up): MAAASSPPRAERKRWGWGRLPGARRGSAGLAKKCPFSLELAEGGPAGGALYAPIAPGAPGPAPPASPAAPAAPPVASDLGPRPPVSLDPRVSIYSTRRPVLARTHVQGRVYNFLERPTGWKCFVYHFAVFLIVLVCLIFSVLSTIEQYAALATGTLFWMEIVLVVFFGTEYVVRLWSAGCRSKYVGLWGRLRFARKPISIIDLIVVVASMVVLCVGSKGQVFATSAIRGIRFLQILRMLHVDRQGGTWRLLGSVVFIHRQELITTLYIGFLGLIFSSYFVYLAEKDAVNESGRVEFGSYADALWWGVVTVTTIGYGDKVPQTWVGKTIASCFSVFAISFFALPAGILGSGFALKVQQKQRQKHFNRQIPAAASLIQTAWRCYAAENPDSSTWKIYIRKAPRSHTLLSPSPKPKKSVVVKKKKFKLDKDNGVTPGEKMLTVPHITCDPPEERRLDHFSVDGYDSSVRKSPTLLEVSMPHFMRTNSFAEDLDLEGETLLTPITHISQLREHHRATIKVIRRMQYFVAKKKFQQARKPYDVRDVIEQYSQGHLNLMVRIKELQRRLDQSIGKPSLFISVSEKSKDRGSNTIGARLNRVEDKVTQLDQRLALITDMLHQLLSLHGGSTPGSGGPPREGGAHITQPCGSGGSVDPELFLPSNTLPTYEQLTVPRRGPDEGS
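Medium – assay buffer, equal DMSO in all wells · Material – CHO-K1 cell line with stable KCNQ1 potassium channel expression · Signal – kinetic FluxOR thallium fluorescence, 10-s 1-Hz baseline, 110-s post-stimulus read · Compound – single concentration per compound, DMSO matched to controls · Schedule – 37 °C overnight plating, 90-min dark dye load, 20-min compound pretreatment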
KCNQ1 block: blocks the human KCNQ1 potassium channel; 1.3% of 310,000 active; B-score at 10 µM; AID 2642; P51787; CHO-K1 KCNQ1, FluxOR thallium flux fluorescence; active compounds read high;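 active = compounds whose thallium flux B-score, printed positive for inhibition, exceeds three library SD while starting fluorescence stays within three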;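 note: channel opened by potassium depolarization with thallium stimulus after 20 min compound exposure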
Kir21 block: blocks the mouse Kir2.1 inward-rectifier potassium channel. B-score at 10 µM. P35561. 0.85% of 310,000 active. HEK293-Kir2.1, FluxOR thallium flux fluorescence; active compounds read low;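 active = fluorescence ratio B-score at or below minus 3 SD of library scores, with starting-brightness B-score within 2 SD, cut at about -4.2 in these data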;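 note: channel flux triggered by added potassium and thallium sulfate stimulus; B-score of peak minus minimum fluorescence over baseline after thallium stimulus; more negative B-score means stronger Kir2.1 block with less thallium influx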
An asterisk follows results filed as active.

`COc1cccc2sc(Nc3nnc(-c4ccc(F)cc4)o3)nc12` gave hERG rescue 46*, KCNK3 inh inactive, KCNK9 inh inactive, KCNQ1 act 94*, KCNQ1 block inactive and Kir21 block 1.2.
O=C(O)c1cccc(Br)c1 was read as KCNK3 inh inactive.
For CCN(c1ccc(NC(=O)c2ccc(N3CCCC3=O)cc2)cc1)C(C)C the results were hERG rescue -16, KCNK3 inh inactive, KCNK9 inh inactive, KCNQ1 act inactive, KCNQ1 block inactive and Kir21 block 0.14.
Screening Cc1c(CCO)sc[n+]1CC(=O)OCCC12CC3CC(CC(C3)C1)C2 returned hERG rescue -3, KCNK3 inh inactive, KCNK9 inh inactive, KCNQ1 act inactive, KCNQ1 block inactive and Kir21 block -0.41.
`CC(=O)/C(=C/c1ccccc1)C(=O)Nc1ccccc1C` gave hERG rescue -11, KCNK3 inh inactive, KCNK9 inh inactive, KCNQ1 act inactive, KCNQ1 block inactive and Kir21 block -5.5*.
For COc1ccc(C(=O)Nn2c(SCC(=O)N3CCC(C)CC3)nc3ccccc3c2=O)cc1 the results were hERG rescue -10, KCNK3 inh inactive, KCNK9 inh inactive, KCNQ1 act inactive, KCNQ1 block inactive and Kir21 block 0.3.
Screening CC[C@@](C)(NS(=O)(=O)OCC(Cl)(Cl)Cl)c1ccccc1 returned hERG rescue -8, KCNK3 inh inactive, KCNK9 inh inactive, KCNQ1 act inactive, KCNQ1 block inactive and Kir21 block -5.1*.
Screening Cc1nn(-c2ccccn2)c2c1C(c1ccccc1Cl)C1=C(N2)c2ccccc2C1=O (stereo not given) returned hERG rescue -8, KCNK3 inh inactive, KCNK9 inh -7*, KCNQ1 act inactive, KCNQ1 block inactive and Kir21 block -0.36.
Oc1ccc2ccccc2c1/C=N/Nc1nnc(-c2ncc[nH]2)c2ccccc12 was read as hERG rescue -9, KCNK3 inh inactive, KCNK9 inh inactive, KCNQ1 act inactive, KCNQ1 block 8* and Kir21 block -1.2.
For O=C(C=Cc1cccc(O)c1)c1ccccc1O the results were KCNK3 inh -9.9*.
`Cc1ccc(S(=O)(=O)/N=C(\c2ccccc2)N(C)S(=O)(=O)c2ccc(C)cc2)cc1` gave hERG rescue -8, KCNK3 inh inactive, KCNK9 inh inactive, KCNQ1 act inactive, KCNQ1 block inactive and Kir21 block 0.46.
For CNC(=S)/N=C/NOCc1ccc(Cl)cc1Cl the results were hERG rescue -33, KCNK3 inh inactive, KCNK9 inh inactive, KCNQ1 act inactive, KCNQ1 block 8* and Kir21 block 0.28.
For CCCNC(=O)c1onc(CSc2ccc(F)c(F)c2)c1C(=O)NCCC the results were hERG rescue -7, KCNK9 inh inactive, KCNQ1 act inactive, KCNQ1 block inactive and Kir21 block 0.39.
`Cn1cccc1CNC(=S)Nc1ccccc1F` gave hERG rescue -10, KCNK3 inh inactive, KCNK9 inh inactive, KCNQ1 act inactive, KCNQ1 block inactive and Kir21 block -0.06.
`O=C(Nc1cc(Cl)ccc1Cl)N1CCN(C(=O)Nc2cc(Cl)ccc2Cl)CC1` gave KCNK3 inh inactive.
CCOC(=O)c1c(NC(=O)CN2CCN(S(=O)(=O)c3cc(Cl)ccc3Cl)CC2)sc(C(=O)N(C)C)c1C was read as KCNK3 inh inactive.
NC(=O)c1c(NC(=O)CN2CCN(S(=O)(=O)c3ccccc3)CC2)sc2c1CCC2 was read as hERG rescue -6, KCNK3 inh inactive, KCNK9 inh inactive, KCNQ1 act inactive, KCNQ1 block inactive and Kir21 block 1.3.
Screening FC(F)(F)c1cccc(NC(=S)Nc2ccc(Cl)c(Cl)c2)c1 returned hERG rescue -26, KCNK3 inh inactive, KCNK9 inh inactive, KCNQ1 act inactive, KCNQ1 block 7* and Kir21 block -0.11.
COc1ccccc1NC(=O)c1cc(Br)ccc1Cl was read as hERG rescue -11, KCNK3 inh inactive, KCNK9 inh inactive, KCNQ1 act inactive, KCNQ1 block inactive and Kir21 block -0.66.
`CCN(Cc1ccccc1)S(=O)(=O)c1ccc(C(=O)N(CCCN(C)C)c2nc3cc4c(cc3s2)OCCO4)cc1` gave hERG rescue -29, KCNK3 inh inactive, KCNK9 inh inactive, KCNQ1 act inactive, KCNQ1 block 7* and Kir21 block 0.24.
Screening C/C(=N\NC(=O)c1cc2ccccc2cc1O)c1cc2ccccc2o1 returned hERG rescue 55*, KCNK3 inh inactive, KCNK9 inh inactive, KCNQ1 act 138*, KCNQ1 block inactive and Kir21 block 0.59.
For O=C(CN(CC1CCCO1)C(=O)CNS(=O)(=O)c1ccccc1)NCc1ccco1 (stereo not given) the results were hERG rescue 7.2*, KCNK3 inh inactive, KCNK9 inh inactive, KCNQ1 act inactive, KCNQ1 block inactive and Kir21 block -0.85.
`Cc1ccccc1Oc1ccc2c(c1)[C@@H]1C[C@H]3[C@@H](C(=O)N1CC2)[C@H](C)ON3C` gave KCNK3 inh inactive.
`CN(CCCN1CCOCC1)C(=O)c1cc(COc2c(F)cccc2F)on1` gave hERG rescue -6, KCNK3 inh inactive, KCNK9 inh inactive, KCNQ1 act inactive, KCNQ1 block inactive and Kir21 block -0.97.
For CCOC(=O)CSc1nc(N)c(C#N)c(-c2cccs2)c1C#N the results were hERG rescue -2, KCNK3 inh inactive, KCNK9 inh inactive, KCNQ1 act inactive, KCNQ1 block inactive and Kir21 block 1.4.
`Cc1noc(C)c1CSc1nnc(-c2ccccc2)n1N` gave hERG rescue -8, KCNK3 inh inactive, KCNK9 inh inactive, KCNQ1 act inactive, KCNQ1 block inactive and Kir21 block -0.74.
Screening O=C(Cc1ccc(NC(=O)C2CCN(C(=O)C3CCCCC3)CC2)cc1)Nc1cccc(C(=O)N2CCCCC2)c1 returned KCNK3 inh inactive.
`COc1ccc(Br)cc1CN(C)C(=O)c1ccccc1SCC(=O)N1CCCC1` gave KCNK3 inh inactive.
Screening COc1ccc(CN2CCN(Cc3cccc4nonc34)CC2CCO)c(C)c1C (stereo not given) returned hERG rescue 5.3*, KCNK3 inh inactive, KCNK9 inh inactive, KCNQ1 act inactive, KCNQ1 block inactive and Kir21 block -1.5.
CCOc1ccc2nc(/N=C/c3c(C)[nH]n(-c4ccc(C)cc4)c3=O)sc2c1 was read as hERG rescue 71*, KCNK3 inh inactive, KCNK9 inh inactive, KCNQ1 act 40*, KCNQ1 block inactive and Kir21 block 0.74.
`CCOc1cc(C(=O)N(C)CC(=O)Nc2cccc(F)c2)ccc1OCC(=O)N1CCOCC1` gave hERG rescue -13, KCNK3 inh inactive, KCNK9 inh inactive, KCNQ1 act inactive, KCNQ1 block inactive and Kir21 block 0.01.
For O=C(NCc1n[nH]c(=O)c2ccccc12)C1CC(=O)N(c2ccccc2)C1 (stereo not given) the results were hERG rescue -7, KCNK3 inh inactive, KCNK9 inh inactive, KCNQ1 act inactive, KCNQ1 block inactive and Kir21 block -0.74.
